In ChEMBL document CHEMBL1158416, “Synthesis of yashabushidiol and its analogues and their cytotoxic activity against cancer cell lines” (Bioorg Med Chem Lett, 2009):
Values after ≈ are worked out from the molar mass of the structure shown.

What follows are compounds tested on A-375 (assay: Antiproliferative activity against human A375 cells after 48 hrs by MTT assay). Conditions: A-375, 48 h.
Assay type: functional, cell-based
Outline: (§1)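 Cells in exponential growth exposed to a range of test concentrations for 48 h; growth inhibition read by MTT. IC50 taken as the concentration giving a 50% fall in cell number relative to untreated control cultures, derived by regression analysis.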

Question: How did the IC50 turn out when `Oc1ccc(CC[C@@H](O)C[C@@H](O)CCc2ccccc2)cc1` was run?
Answer: 57.8 µg/mL (≈ 192 µM)

Question: `Oc1ccc(CC[C@H](O)C[C@@H](O)CCc2ccccc2)cc1` was tested. Which IC50 did it give?
Answer: 56.3 µg/mL (≈ 187 µM)

Question: `O[C@@H](CCc1ccccc1)C[C@@H](O)CCc1ccccc1` was tested. Which IC50 did it give?
Answer: 148 µg/mL (≈ 520 µM)

Question: For `O[C@H](CCc1ccccc1)C[C@@H](O)CCc1ccccc1`, which IC50 is on record?
Answer: 164 µg/mL (≈ 578 µM)

Question: With `COc1cc(CC[C@H](O)C[C@@H](O)CCc2ccccc2)ccc1O` as the compound, how does the IC50 read?
Answer: 69.1 µg/mL (≈ 209 µM)

Question: How did the IC50 turn out when `COc1cc(CC[C@@H](O)C[C@@H](O)CCc2ccccc2)ccc1O` was run?
Answer: 75.2 µg/mL (≈ 228 µM)

These compounds were tested on THP-1 (assay: Antiproliferative activity against human THP1 cells after 48 hrs by MTT assay). Conditions: THP-1, 48 h.
Assay type: functional, cell-based
Outline: as §1

Question: For `Oc1ccc(CC[C@@H](O)C[C@@H](O)CCc2ccccc2)cc1`, which IC50 is on record?
Answer: 12.6 µg/mL (≈ 42 µM)

Question: For `Oc1ccc(CC[C@H](O)C[C@@H](O)CCc2ccccc2)cc1`, which IC50 is on record?
Answer: 12.8 µg/mL (≈ 42.7 µM)

Question: With `O[C@@H](CCc1ccccc1)C[C@@H](O)CCc1ccccc1` as the compound, how does the IC50 read?
Answer: 99.8 µg/mL (≈ 351 µM)

Question: How did the IC50 turn out when `O[C@H](CCc1ccccc1)C[C@@H](O)CCc1ccccc1` was run?
Answer: 40.5 µg/mL (≈ 142 µM)

Question: `COc1cc(CC[C@H](O)C[C@@H](O)CCc2ccccc2)ccc1O` was tested. Which IC50 did it give?
Answer: 42.7 µg/mL (≈ 129 µM)

Question: With `COc1cc(CC[C@@H](O)C[C@@H](O)CCc2ccccc2)ccc1O` as the compound, how does the IC50 read?
Answer: 72.2 µg/mL (≈ 219 µM)

What follows are compounds tested on U-937 (assay: Antiproliferative activity against human U937 cells after 48 hrs by MTT assay). Conditions: U-937, 48 h.
Assay type: functional, cell-based
Outline: as §1

Question: `Oc1ccc(CC[C@@H](O)C[C@@H](O)CCc2ccccc2)cc1` was tested. Which IC50 did it give?
Answer: 33 µg/mL (≈ 110 µM)

Question: For `Oc1ccc(CC[C@H](O)C[C@@H](O)CCc2ccccc2)cc1`, which IC50 is on record?
Answer: 31.1 µg/mL (≈ 103 µM)

Question: Which IC50 does the source give for `O[C@@H](CCc1ccccc1)C[C@@H](O)CCc1ccccc1` here?
Answer: 128 µg/mL (≈ 451 µM)

Question: `O[C@H](CCc1ccccc1)C[C@@H](O)CCc1ccccc1` was tested. Which IC50 did it give?
Answer: 188 µg/mL (≈ 660 µM)

Question: With `COc1cc(CC[C@H](O)C[C@@H](O)CCc2ccccc2)ccc1O` as the compound, how does the IC50 read?
Answer: 27.7 µg/mL (≈ 83.7 µM)

Question: Which IC50 does the source give for `COc1cc(CC[C@@H](O)C[C@@H](O)CCc2ccccc2)ccc1O` here?
Answer: 32.7 µg/mL (≈ 98.9 µM)
